SUMO1 PPI mod – modulators of SUMO1 protein-protein interactions, primary screen, biochemical, uHTS; Small ubiquitin-related modifier 1 (Homo sapiens), P63165; SUMO1 binding to a labelled peptide, TR-FRET, 1 h; inhibition, % at 20 µM; actives 0.33% (n = 360,000); AID 602429, 2012; in the data active = inhibition above about 37%
DNMT1 block – human DNMT1 methyltransferase inhibitors, primary screen, biochemical, molecular beacon, fluorescence, HinP1I cleavage, uHTS. DNA (cytosine-5)-methyltransferase 1 (Homo sapiens), P26358. actives 0.83% (n = 360,000). inhibition (reported as % activation of signal), % at 10 µM; in the data active = inhibition above about 50%
LMPTP block – LMPTP phosphatase inhibitors, primary screen, biochemical, fluorescence intensity, uHTS; Low molecular weight phosphotyrosine protein phosphatase (Homo sapiens), P24666; recombinant LMPTP-A, OMFP fluorogenic substrate; inhibition, % at 20 µM; actives 0.22% (n = 360,000);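 active = compounds that cut the enzyme signal by at least half of the control window in the single-dose screen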
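Buffer or medium: Bis-Tris pH 6.0, DTT, detergent; Assay system: LMPTP-A enzyme; Quantity: 0.625 nM enzyme; Detection: endpoint fluorescence intensity; Times: 50 min dark incubation at room temperature; Controls: substrate-only low control, DMSO enzyme-plus-substrate high control; Doses: single 20 µM dose; Read-out: percent inhibition versus substrate-only and uninhibited controls; Reagent: 400 µM OMFP.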
Scp1 inh – Scp-1 phosphatase inhibitors, primary screen, biochemical, colorimetric, uHTS; actives 0.88% (n = 340,000); AID 493091, 2011; Carboxy-terminal domain RNA polymerase II polypeptide A small phosphatase 1 (Homo …; inhibition, % at 20 µM; Recombinant Scp1, phosphopeptide, malachite green phosphate absorbance;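 active = inhibition above about 50% at 20 µM, limit read from the data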
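Material – SCP-1 phosphatase catalytic domain, residues 76-261 · Buffer or medium – Acidic Tris acetate buffer with magnesium and detergent · Also added – Phospho 17-mer peptide substrate · Compound – single 20 µM dose, 1% DMSO · Times – 45 min room-temperature reaction, 5 min colour, 30 min stabiliser · Technique – Phosphate-binding colour reagent, absorbance read at 630 nm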
CSN deneddyl inh – inhibitors of CSN-mediated cullin deneddylation, primary screen, biochemical, fluorescence polarization, uHTS. actives 0.38% (n = 360,000). COP9 signalosome complex subunit 5 (Homo sapiens), Q92905. Purified CSN, SCF-Nedd8-OG deneddylation. inhibition, % at 12.5 µM;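 active = pattern-corrected inhibition above about 35%, with an unprinted fluorescence ratio check between 0.5 and 1.5, limit read from the data, passing the limit was not always enough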
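Schedule: reaction 90 min, room temperature / Assay system: HEK293T-derived human Csn5 enzyme / Input: Csn5 at 0.24 nM final / Measure: inhibition of Csn5 cleavage, % / Control set: substrate-only high control, full reaction low control / Technique: fluorescence polarization of the substrate / Buffer or medium: Tris/NaCl/DTT buffer, pH 7.5 / Reagent: SCFSkp2-Nedd8OG substrate at 10 nM final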
STEP block – STEP phosphatase inhibitors, primary screen, biochemical, fluorescence intensity, uHTS; inhibition, % at 20 µM; Tyrosine-protein phosphatase non-receptor type 5 (Homo sapiens), P54829; actives 0.25% (n = 360,000); recombinant STEP, OMFP fluorogenic substrate;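 active = inhibition at 20 µM, scaled per plate between control wells, above about 37%, limit read from the data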
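Test system: STEP tyrosine phosphatase / Reagent: OMFP at 25 µM / Doses: 20 µM, 1% DMSO / Read-out: percent inhibition scaled to no-enzyme and uninhibited-enzyme controls, plate-pattern corrected / Detection: FITC-channel fluorescence of OMFP product / Medium: Bis-Tris buffer pH 6.0, 2.5 mM DTT, 0.005% Tween 20 / Schedule: 20 min at room temperature, dark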
Scp1 confirm – Scp-1 phosphatase inhibitors, retest, confirmation, biochemical, colorimetric, single concentration. shares compounds with Scp1 inh. recombinant SCP-1 catalytic domain, phosphate release, malachite green absorbance. inhibition, % at 20 µM. actives 61% (n = 2,500). AID 540281, 2011
Scp-1 MG ctr – colorimetric readout interference by compounds, confirmation, artefact control for Scp-1 inhibitor project, biochemical, single concentration | shares compounds with Scp1 inh | AID 540313, 2011 | Colorimetric interference counterscreen, malachite green absorbance 630 nm | 2,500 tested, under 10 active | apparent inhibition (interference), % at 20 µM;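 also: compounds added after enzyme reaction finished so only phosphate colour detection is probed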
Scp-1 Tm shift – Scp-1 binding by thermal shift, confirmation, orthogonal assay for Scp-1 inhibitor project, biophysical, differential scanning fluorimetry; shares compounds with Scp1 inh; Recombinant SCP1, Sypro Orange thermal shift Tm; thermal shift relative to vanadate control, % at 40 µM; AID 540329, 2011; actives 25% (n = 1,500);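 active = substances whose mean melting-temperature shift, as a percentage of the reference inhibitor's shift, reaches about 5.3%, limit read from the data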
Each line names hits and unclear results; the compound was inactive in the other large screens (follow-up assays come after a bar, where shown). Hits are enriched below; roughly 1.9% of the tested compounds scored in any of these assays.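 The calls were made as follows, unless noted: active = inhibition of at least 30% at 20 µM; inactive = the rest.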

O=C(NNC(=O)C1CCCCC1)c1ccco1	none
Cc1ccc(-c2cc(C(=O)N3CCN(c4ccc(F)cc4)CC3)c3ccccc3n2)o1	Scp1 inh 53 | Scp1 confirm inactive | Scp-1 MG ctr inactive
Nc1ccccc1NC(=O)NC(=O)c1ccccc1	none
CN(Cc1ccccc1)S(=O)(=O)c1ccccc1Br	none
O=C(NC1CCCC1)C(c1cccnc1)N(C(=O)c1csnn1)c1ccccc1Cl (stereo not drawn)	none
CCOc1ccccc1NC(=O)c1nnn(CC(=O)Nc2cc(C)cc(C)c2)c1N	none
O=C1CC2CCCN2C=C1I (stereo not drawn)	Scp1 inh 97 | Scp1 confirm 87 | Scp-1 MG ctr inactive | Scp-1 Tm shift inactive
O=C(O)c1ccc2c(c1)C(=O)/C(=C/c1ccccc1)C2=O	Scp1 inh 76 | Scp1 confirm 53 | Scp-1 MG ctr inactive | Scp-1 Tm shift 23
CC(C)N(Cc1ccccc1)S(=O)(=O)c1ccc(Cl)nc1	none
O=C(CNS(=O)(=O)c1ccccc1)Nc1ccccc1Br	Scp1 inh 50 | Scp1 confirm inactive | Scp-1 MG ctr inactive
N=C1C(c2nc(-c3cccc([N+](=O)[O-])c3)cs2)=C(O)CN1NC(=O)c1ccco1	Scp1 inh 68 | Scp1 confirm inactive | Scp-1 MG ctr inactive
COc1ccc(/C=N/NC(=O)C(Cc2c[nH]c3ccccc23)NC(=O)OCC(C)C)cc1[N+](=O)[O-] (stereo not drawn)	Scp1 inh 65 | Scp1 confirm inactive | Scp-1 MG ctr inactive
O=C(/C=C/c1cccc([N+](=O)[O-])c1)c1cccs1	none
O=C(Nc1ccc(Nc2ccncc2)cc1)c1ccc([N+](=O)[O-])cc1	none
O=C(NCC1CCCO1)c1cc(-c2ccccc2F)no1 (stereo not drawn)	Scp1 inh 52 | Scp1 confirm inactive | Scp-1 MG ctr inactive
COc1ccc(/C=N\NC(=O)c2ccccc2F)cc1COc1ccc(F)cc1F	none
Cc1cccc(NC(=O)CN2C(=O)N/C(=C/c3ccc(C)s3)C2=O)c1	none
CCOn1c(=O)c(-c2cccc3ccccc23)[n+]([O-])c2ccccc21	Scp1 inh 58 | Scp1 confirm inactive | Scp-1 MG ctr inactive
O=C1/C(=C\c2cccc([N+](=O)[O-])c2O)SC(=S)N1Cc1ccccc1	Scp1 inh 73 | Scp1 confirm inactive | Scp-1 MG ctr inactive
CC[n+]1c(C)cc(C)n1-c1ccccc1	Scp1 inh 95 | Scp1 confirm 92 | Scp-1 MG ctr inactive | Scp-1 Tm shift inactive
CCC1=Nc2cc(C(=O)NCCCOC(C)C)ccc2Sc2ccccc21	Scp1 inh 63 | Scp1 confirm inactive | Scp-1 MG ctr inactive
CCOc1ccc(C(=O)Nc2ccc(-c3cc4ccccc4oc3=O)c(C)c2)cc1[N+](=O)[O-]	Scp1 inh 60 | Scp1 confirm 41 | Scp-1 MG ctr inactive | Scp-1 Tm shift inactive
COc1ccc(N2CC(NS(=O)(=O)c3ccc(F)cc3)CC2=O)cc1 (stereo not drawn)	none | Scp1 confirm inactive | Scp-1 MG ctr inactive
C=CCn1c(COc2cccc(C)c2)nnc1SCC(=O)NC(=O)NCc1ccco1	none
CC(=O)c1cccc(NS(=O)(=O)c2ccc(-c3cnc(C4CC4)o3)cc2)c1	none
COc1ccc(CCNC2CC(=O)N(CCc3ccccc3)C2=O)cc1 (stereo not drawn)	none
CCCn1nnnc1NCc1ccc(N2CCCC2)cc1	none
Cc1cccc(C)c1NC(=O)CN1C(=O)S/C(=C\c2cccn2-c2cccc(C(=O)O)c2)C1=O	Scp1 inh 58 | Scp1 confirm 81 | Scp-1 MG ctr inactive | Scp-1 Tm shift 6.6
COc1ccc(-n2c(/C=C(\C)O)nc(=O)c3c(C)cc(C)nc32)cc1	none
CCCCCOP(=O)(OCCCCC)C1(NS(=O)(=O)c2ccccc2)C=CC(=O)c2ccccc21 (stereo not drawn)	none
C/C(=N\Nc1ccc(Cl)c(C(=O)O)c1)c1ccc[nH]1	Scp1 inh 73 | Scp1 confirm 59 | Scp-1 MG ctr inactive | Scp-1 Tm shift 17
O=C(NCC1CCCO1)c1ccccc1 (stereo not drawn)	none
CC1CC(C)CN(C(=O)COC(=O)/C=C/c2ccco2)C1 (stereo not drawn)	Scp1 inh 59 | Scp1 confirm 48 | Scp-1 MG ctr inactive | Scp-1 Tm shift inactive
O=C(OC1CCOC1=O)c1ccccc1C(=O)c1ccc(Cl)c([N+](=O)[O-])c1 (stereo not drawn)	none
CCc1cc(=O)oc2cc(C)c(CN3CCCC(C)C3)c(O)c12 (stereo not drawn)	none
CCc1ccc(NC(=O)CS(=O)CC(=O)Nc2ccc(F)cc2F)cc1 (stereo not drawn)	Scp1 inh 94 | Scp1 confirm 89 | Scp-1 MG ctr inactive | Scp-1 Tm shift inactive
CCOC(=O)C1=CN2CCC[C@H]2CC1=O	none
O=C(N/N=C/c1cn(-c2ccccc2)nc1-c1ccc2c(c1)OCCO2)c1ccncc1	Scp1 inh 75 | Scp1 confirm 57 | Scp-1 MG ctr inactive | Scp-1 Tm shift inactive
CCOC(=O)/C(N)=C/c1ncc(C(F)(F)F)cc1Cl	none
